Columns and labels:
[1] = Cmax in mouse at 20 mg/kg, po by LC-MS/MS analysis; format: ADME, organism-based; set-up: dose 20 mg/kg, route po; settings: in vivo
[2] = Observed AUCinfinity in mouse at 20 mg/kg, po by LC-MS/MS analysis; format: ADME, organism-based; set-up: dose 20 mg/kg, route po; settings: in vivo
[3] = Observed AUCinfinity in mouse at 10 mg/kg, iv by LC-MS/MS analysis; format: ADME, organism-based; set-up: dose 10 mg/kg, route iv; settings: in vivo
[4] = Observed MRTinfinity in mouse at 20 mg/kg, po by LC-MS/MS analysis; format: ADME, organism-based; settings: in vivo
[5] = Metabolic stability in mouse liver microsomes assessed as half life in presence of NADPH incubated upto 45 mins by LC/MS analysis; format: ADME, Microsome; settings: 0.75 h
Outline: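 Mouse liver microsomes at 0.5 mg/mL final protein in K/Mg buffer, preincubated 5 min at 37 °C. Reaction started with NADPH (6 mM stock) and sampled at 0, 5, 15, 30 and 45 min. Each sample was quenched with acetonitrile containing internal standard, centrifuged, diluted with water, and analysed by LC/MS for remaining parent.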

[6] = Tmax in mouse at 10 mg/kg, iv by LC-MS/MS analysis; format: ADME, organism-based; settings: in vivo
[7] = Oral bioavailability in mouse at 20 mg/kg by LC-MS/MS analysis; format: ADME, organism-based; settings: in vivo
[8] = Cmax in mouse at 10 mg/kg, iv by LC-MS/MS analysis; format: ADME, organism-based; set-up: dose 10 mg/kg, route iv; settings: in vivo
[9] = Observed volume of distribution at steady state in mouse at 10 mg/kg, iv by LC-MS/MS analysis; format: ADME, organism-based; settings: in vivo
[10] = Metabolic stability in human liver microsomes assessed as half life in presence of NADPH incubated upto 45 mins by LC/MS analysis; format: ADME, Microsome; settings: 0.75 h
Outline: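 Human or mouse liver microsomes, final protein 0.5 mg/mL, in K/Mg buffer. Compound was added from a 1.5 µM spiking solution containing 0.75 mg/mL microsomes, then preincubated 5 min at 37 °C. The reaction was started with NADPH (6 mM stock) and sampled at 0, 5, 15, 30 and 45 min. Samples were quenched with acetonitrile containing internal standard, centrifuged, and the supernatant analysed by LC/MS.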

[11] = AUClast in mouse at 20 mg/kg, po by LC-MS/MS analysis; format: ADME, organism-based; set-up: dose 20 mg/kg, route po; settings: in vivo
[12] = tested on: SARS-CoV-2; experiment: Antiviral activity against SARS-CoV-2 infected in African green monkey Vero E6 cells pre-incubated for 1 hr followed by viral infection measured after 2 hrs by qRT-PCR analysis; format: functional, organism-based; settings: Severe acute respiratory syndrome coronavirus 2, Vero C1008
[13] = Observed MRTinfinity in mouse at 10 mg/kg, iv by LC-MS/MS analysis; format: ADME, organism-based; settings: in vivo
[14] = AUClast in mouse at 10 mg/kg, iv by LC-MS/MS analysis; format: ADME, organism-based; set-up: dose 10 mg/kg, route iv; settings: in vivo
[15] = target: Replicase polyprotein 1ab (Severe acute respiratory syndrome coronavirus 2, UniProt P0DTD1); experiment: Inhibition of full length SARS-CoV-2 3CL protease expressed in Escherichia coli BL21 (DE3) using Dacyl-KTSAVLQSGFRKME-Edans fluorogenic peptide as substrate pre-incubated for 10 mins followed by substrate addition by FRET assay
[16] = tested on: Vero C1008; experiment: Cytotoxicity against African green monkey Vero E6 cells assessed as reduction in cell viability measured after 24 hrs by CCK8 assay; format: toxicity, cell-based; settings: chlorocebus sabaeus, vero c1008, 24 h
[17] = Selectivity Index, ratio of CC50 for African green monkey Vero E6 cells to EC50 for antiviral activity against SARS-CoV-2 infected in African green monkey Vero E6; format: toxicity, Vero C1008; settings: read-out: Ratio CC50/EC50
[18] = Tmax in mouse at 20 mg/kg, po by LC-MS/MS analysis; format: ADME, organism-based; settings: in vivo
[19] = Half life in mouse at 10 mg/kg, iv by LC-MS/MS analysis; format: ADME, organism-based; settings: in vivo
[20] = Half life in mouse at 20 mg/kg, po by LC-MS/MS analysis; format: ADME, organism-based; settings: in vivo

`CC(C)(C)[C@H](NC(=O)C(F)(F)F)C(=O)N1C[C@H]2[C@@H]([C@H]1C(=O)N[C@H](C#N)C[C@@H]1CCNC1=O)C2(C)C` gave a Cmax [1] of 2521.64 ng/mL, an AUC [2] of 2311.94 ng·h/mL and an AUC [3] of 3361.32 ng·h/mL. The MRT [4] was 51 min, the t1/2 [5] was 4.64 min and the Tmax [6] was 4.98 min. It also gave an F [7] of 34.59%, a Cmax [8] of 9630 ng/mL and a Vdss ([9]; iv, 10 mg/kg) of 1.18 L/kg. The t1/2 [10] was 37.93 min, the AUClast [11] was 2308.32 ng·h/mL and the EC50 [12] was 0.58 µM. It also gave an MRT [13] of 23.4 min and an AUClast [14] of 3336.46 ng·h/mL.
With `CC(C)(C)[C@H](NS(=O)(=O)C1CC1)C(=O)N1C[C@H]2[C@@H]([C@H]1C(=O)N[C@H](C#N)C[C@@H]1CCNC1=O)C2(C)C` the IC50 [15] was 0.0228 µM.
With `CC(C)(C)[C@H](NC(=O)C(F)(F)F)C(=O)N1CC2(CC2)C[C@H]1C(=O)N[C@H](C#N)C[C@@H]1CCNC1=O` the IC50 [15] was 0.0368 µM.
For `CC(C)(C)[C@H](NS(=O)(=O)C(F)(F)F)C(=O)N1C[C@H]2[C@@H]([C@H]1C(=O)N[C@H](C#N)C[C@@H]1CCNC1=O)C2(C)C`, the CC50 [16] was > 200 µM, the Cmax [1] was 2052.36 ng/mL and the IC50 [15] was 0.0224 µM. The AUC [2] was 1904.9 ng·h/mL, the selectivity ratio [17] was > 1500 and the Tmax [18] was 30 min. It also gave an AUC [3] of 4120.05 ng·h/mL, a t1/2 [19] of 21 min and a t1/2 [20] of 42.6 min. For the same molecule, the MRT [4] was 48 min, the t1/2 [5] was 97.89 min and the Tmax [6] was 4.8 min. The F [7] was 23.09%, the Cmax [8] was 10500 ng/mL and the Vd ([9]; read-out: Vdss) was 0.69 L/kg. The t1/2 [10] was 652.17 min, the AUClast [11] was 1901.84 ng·h/mL and the EC50 [12] was 0.17 µM. The MRT [13] was 17.4 min and the AUClast [14] was 4118.55 ng·h/mL.
In the case of `CC(C)(C)[C@H](NC(=O)C(F)(F)F)C(=O)N1[C@@H]2CC[C@@H](C2)[C@H]1C(=O)N[C@H](C#N)C[C@@H]1CCNC1=O`, the IC50 [15] is reported as 0.0546 µM.
